In ChEMBL document CHEMBL4706480, “Pyridin-2(1H)one derivatives: A possible new class of therapeutics for mechanical allodynia” (Eur J Med Chem, 2020):
Active and inactive are the calls of the source. The rule behind the calls is not given here.

How the values were obtained:
[1] = biological target: Protein kinase C gamma type (Homo sapiens) (UniProt P05129); test: Inhibition of PKC-gamma (unknown origin) assessed as residual activity at 10 uM
Rattus norvegicus [2] = test: Anti-allodynic activity in complete freund's adjuvant-induced rat inflammatory pain model assessed as inflammatory mechanical allodynia pretreated at 100 uM intra-cisternally administerd 30 min before CFA injection; assay type: functional, organism-based
In short: (§1)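 Rats briefly anesthetized (<2 min, 2% isoflurane by mask), given intracisternal 5 μL compound (100 μM) or vehicle (saline + 1% DMSO) 30 min before subcutaneous CFA (25 μL, 2.5 mg/kg) into right vibrissa pad. Static mechanical allodynia tested with 6-g von Frey filament on face every 15 or 30 min over 120 min; allodynic score 0–4 (Vos). n=4–6 rats.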

Rattus norvegicus [3] = test: Anti-allodynic activity in complete freund's adjuvant-induced rat inflammatory pain model assessed as inflammatory mechanical allodynia pretreated at 100 uM intra-cisternally administerd 30 min before CFA injection measured 120 min after CFA injection relative to control; assay type: functional; conditions: 0.5 h; in short: as §1
Rattus norvegicus [4] = test: Anti-allodynic activity in complete freund's adjuvant-induced rat inflammatory pain model assessed as inflammatory mechanical allodynia pretreated at 0.15 ug intra-cisternally administerd 30 min before CFA injection relative to control; assay type: functional; conditions: dose 0.15 µg, 0.5 h; in short: as §1
[5] = biological target: Mitogen-activated protein kinase 14 (Homo sapiens) (UniProt Q16539); test: Inhibition of p38alpha MAPK (unknown origin) assessed as residual activity at 10 uM
Sequence of Mitogen-activated protein kinase 14 (Homo sapiens) (Q16539 whole entry): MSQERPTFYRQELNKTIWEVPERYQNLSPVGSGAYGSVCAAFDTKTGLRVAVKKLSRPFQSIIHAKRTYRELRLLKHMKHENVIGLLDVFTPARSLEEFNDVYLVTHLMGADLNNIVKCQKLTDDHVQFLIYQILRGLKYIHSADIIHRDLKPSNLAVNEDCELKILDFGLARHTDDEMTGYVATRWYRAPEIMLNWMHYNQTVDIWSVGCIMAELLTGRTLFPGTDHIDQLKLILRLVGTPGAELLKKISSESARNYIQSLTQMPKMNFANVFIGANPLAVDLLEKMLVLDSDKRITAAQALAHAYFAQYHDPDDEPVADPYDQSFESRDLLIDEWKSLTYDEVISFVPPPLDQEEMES

Rattus norvegicus [6] = test: Anti-allodynic activity in constriction injury-induced rat neuropathic mechanic allodynia model assessed as inflammatory mechanical allodynia at 0.17 ug intra-cisternally administered on day 14 after injury; assay type: functional, organism-based; conditions: dose 0.17 µg, in the assay text read “static mechanical allodynia” for “inflammatory mechanical allodynia”
In short: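 Neuropathic model: infraorbital nerve chronic constriction (two loose 4/0 chromic catgut ligatures 1 mm apart, chloral hydrate 400 mg/kg i.p. anesthesia). On day 14, once stable allodynia present, intracisternal 5 μL compound (100 μM) or vehicle (saline + 1% DMSO) under brief isoflurane. Face stimulated with 6-g von Frey filament; allodynic score 0–4; n=5/group; mean ± s.e.m.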

Rattus norvegicus [7] = test: Anti-allodynic activity in complete freund's adjuvant-induced rat inflammatory pain model assessed as inflammatory mechanical allodynia pretreated at 0.17 ug intra-cisternally administerd 30 min before CFA injection relative to control; assay type: functional; conditions: dose 0.17 µg, 0.5 h; in short: as §1

SMILES	Activity [1] [%]	inhibition (Rattus norvegicus [2])	further results
O=c1[nH]cc(Nc2ccccc2)cc1-c1c[nH]c2ccccc12	> 85		
O=c1[nH]cc(Nc2ccccc2)cc1-c1ccc(F)cc1F		Active	
O=c1[nH]cc(Nc2ccccc2)cc1-c1cncnc1	> 85	Active	
O=c1[nH]cc(Nc2ccccc2)cc1-c1ccccc1Cl		Active	
O=c1[nH]cc(Nc2ccccc2)cc1-c1ccc(F)cc1	> 85	Active	
O=c1[nH]cc(Nc2ccccc2)cc1-c1cccc2cnccc12	> 85		
NC(=O)c1ccc(-c2cc(Nc3ccccc3)c[nH]c2=O)cc1		Active	
O=c1[nH]cc(Nc2ccccc2)cc1-c1ccncc1	> 85	Active	inhibition in vivo at 100 µM (Rattus norvegicus [3]): 90%
O=c1[nH]cc(Nc2ccccc2)cc1-c1ccnc2ccccc12		Active	
CC(=O)c1cccc(-c2cc(Nc3ccccc3)c[nH]c2=O)c1		Active	
O=c1[nH]cc(Nc2ccccc2)cc1-c1ccccc1	> 85	Active	
NC(=O)c1ccccc1-c1cc(Nc2ccccc2)c[nH]c1=O		Active	
CCOC(=O)c1ccccc1-c1cc(Nc2ccccc2)c[nH]c1=O		Active	
O=c1[nH]cc(Nc2ccccc2)cc1-c1cccc(Cl)c1		Active	
O=c1[nH]cc(Nc2ccccc2)cc1-c1ccccc1[N+](=O)[O-]		Active	
O=c1[nH]cc(Nc2ccccc2)cc1-c1ccc(O)cc1		Active	
O=c1[nH]cc(Nc2ccccc2)cc1-c1cccc2[nH]ccc12		Active	inhibition (INH) (Rattus norvegicus [4]): 98%
O=c1[nH]cc(Nc2ccccc2)cc1-c1ccccc1Br		Active	Activity [5]: 19%; inhibition (Rattus norvegicus [6]): Active; inhibition (INH) (Rattus norvegicus [7]): 99%
O=c1[nH]cc(Nc2ccccc2)cc1-c1cccc2cccnc12	> 85	Active	
O=c1[nH]cc(Nc2ccccc2)cc1-c1ccc(OC(F)(F)F)cc1		Active	
O=c1[nH]cc(Nc2ccccc2)cc1-c1ccc(C(F)(F)F)cc1		Active	
COC(=O)c1ccc(-c2cc(Nc3ccccc3)c[nH]c2=O)cc1		Active	
Cc1ccc(-c2cc(Nc3ccccc3)c[nH]c2=O)cc1		Active	
